Source: PubChem BioAssay (several laboratories)
MDM2 E3 inh – inhibitors of human Mdm2 E3 ubiquitin ligase. cell-based MDM2 ubiquitination luciferase reporter, 2 h; 0 = plate control, 100 = twice control, blank-subtracted. signal enhancement, % at 5 µM. 210,000 tested, 0.11% active. AID 1230;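 active means signal enhancement of 30% or more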;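 further: luminescence tracks abundance of the self-degrading MDM2-luciferase fusion protein; higher signal means inhibition of MDM2 E3 ligase activity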
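Timing – 2 h compound exposure at 37 °C · Assay system – mammalian cells stably expressing self-ubiquitinating, self-degrading MDM2 E3–luciferase fusion · Amount – 2000 cells seeded into each well · Measure – % luminescence enhancement versus blank-corrected plate control mean · Measured by – SteadyLite luminescence, 15 min reagent step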
XBP1 UPR activ – adaptive UPR (XBP1) activation; CHO-XBP1 luciferase reporter, IRE1-XBP1 UPR activation, luminescence; percent of tunicamycin response, DMSO as zero; activation, % at 20 µM; 330,000 tested, 0.33% active;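 active means versus positive control, 20 µM dose yields 30% or more activation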;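 further: 100% = tunicamycin at 10 µg/mL and 0% = DMSO only wells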
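Assay system: CHO-XBP1 luciferase reporter cells; Schedule: 6 h treatment, 37 °C; Detection: glow luminescence from Steady-Glo reagent; Benchmarks: high control tunicamycin 10 µg/mL final, low control DMSO vehicle only.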
Mdm2-MdmX inh – inhibitors of human Mdm2/MdmX interaction; O15151+Q00987; SaOS-2 split-luciferase Mdm2/MdmX complementation, luminescence; inhibition, % at 8 µM; 330,000 tested, 3% active; AID 485346;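 active means inhibition of at least 50% at 8 µM in the primary screen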
Target sequence (O15151 whole entry, looked up): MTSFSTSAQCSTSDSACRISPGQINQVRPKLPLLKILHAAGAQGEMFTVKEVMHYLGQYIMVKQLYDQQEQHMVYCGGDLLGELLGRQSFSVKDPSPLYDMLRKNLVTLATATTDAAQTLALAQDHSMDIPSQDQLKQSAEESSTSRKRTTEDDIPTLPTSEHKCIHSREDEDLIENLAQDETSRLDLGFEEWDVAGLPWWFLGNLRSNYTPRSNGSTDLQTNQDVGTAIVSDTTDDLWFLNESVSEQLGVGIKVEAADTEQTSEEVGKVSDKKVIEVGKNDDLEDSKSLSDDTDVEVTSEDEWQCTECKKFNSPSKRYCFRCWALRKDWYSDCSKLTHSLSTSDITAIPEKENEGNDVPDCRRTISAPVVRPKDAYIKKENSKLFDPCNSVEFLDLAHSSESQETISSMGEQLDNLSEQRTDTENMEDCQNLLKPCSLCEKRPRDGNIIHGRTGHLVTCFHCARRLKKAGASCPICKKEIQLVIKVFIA
Target sequence (Q00987 whole entry, looked up): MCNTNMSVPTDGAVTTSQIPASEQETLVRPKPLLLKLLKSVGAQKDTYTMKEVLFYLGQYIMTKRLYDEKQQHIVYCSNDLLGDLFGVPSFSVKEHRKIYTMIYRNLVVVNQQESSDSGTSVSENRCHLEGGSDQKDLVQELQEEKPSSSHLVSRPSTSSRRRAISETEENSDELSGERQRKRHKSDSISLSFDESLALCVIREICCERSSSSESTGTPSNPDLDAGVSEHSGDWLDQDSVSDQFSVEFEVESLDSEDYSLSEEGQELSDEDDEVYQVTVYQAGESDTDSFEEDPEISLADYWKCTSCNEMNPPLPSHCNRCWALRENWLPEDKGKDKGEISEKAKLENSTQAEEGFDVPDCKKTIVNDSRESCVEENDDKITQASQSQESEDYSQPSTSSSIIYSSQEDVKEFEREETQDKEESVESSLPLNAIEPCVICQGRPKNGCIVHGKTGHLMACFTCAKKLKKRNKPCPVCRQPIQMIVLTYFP
UPR CHOP act – activators of apoptotic arm of unfolded protein response (CHOP); 330,000 tested, 0.34% active; AID 449763; CHO-CHOP luciferase reporter, UPR activation, luminescence; percent of tunicamycin response over DMSO baseline; activation, % at 10 µM;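 active means at 10 µM dose, activation of 40% or more, normalized to positive control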;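 further: 100% = tunicamycin at 10 µg/mL and 0% = DMSO alone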
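Assay system: CHO-CHOP cells, stable luciferase reporter of PERK-eIF2a-CHOP signalling / Buffer or medium: F12 plus 10% serum / Compound dosing: one dose, 10 µM in 0.5% DMSO / Times: 6 h compound treatment, 37 °C / Technique: luciferase luminescence / Read-out: % reporter activation, DMSO baseline versus tunicamycin full activation / Benchmarks: tunicamycin and DMSO controls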
B2AR ag – human beta-2 adrenergic receptor agonism by FAP. Am2.2-beta2AR cells, FAP receptor internalization, flow cytometry. response, % (no concentration beside the values). 340,000 tested, 0.43% active. AID 504454;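 active means response above a set limit, near 3 SD of response in nonfluorescent compounds, cut at about 42% in these data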
Dynein transport – blocks dynein driven cargo transport along microtubules; z-score, hits read low; 220,000 tested, 0.47% active; 3617.4 mouse cells, GR-EGFP nuclear translocation imaging; test concentration mostly 20 µM; stimulated with dexamethasone, 1 µM; stronger effect = lower value;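 active means plate z-score of nuclear minus cytoplasmic receptor signal below a set negative limit, without overly bright fluorescence or cell loss, cut at about -3.5 in these data, passing the limit was not always enough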;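 further: z-score of nuclear minus cytoplasmic ring GR-EGFP intensity difference per well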
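Buffer or medium: tet-free, stripped-serum medium; reagent: dexamethasone at 1.0 µM final, 30 min; incubation: 48 h induction, 1 h compound, 30 min dex at 37 °C; measured by: formaldehyde fixation, Hoechst nuclear stain, 10x automated fluorescence imaging; read-out: nuclear-to-cytoplasmic GR-EGFP distribution per well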
CHOP UPR conf – confirmation of apoptotic unfolded protein response (CHOP) activators; shares compounds with UPR CHOP act; CHO-CHOP cells, CHOP-luciferase reporter luminescence; percent of tunicamycin response, DMSO as zero; activation, % at 10 µM; 1,000 tested, 64% active; AID 463112; in the data active means activation above about 33%;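 further: 0% = DMSO wells and 100% = tunicamycin 10 µg/mL wells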
UPR XBP1 confirm – adaptive UPR (XBP1) activation, confirmed | AID 485299 | activation, % at 20 µM | shares compounds with XBP1 UPR activ | 1,000 tested, 63% active | CHO-XBP1 IRE1-XBP1 luciferase reporter, luminescence;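 active means reporter signal at least 30% of the positive control's activation in two or more of four replicate wells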;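 further: plate controls were DMSO negative control for no effect and tunicamycin 10 µg/mL positive control for full effect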
Mdm2 MdmX conf – human Mdm2/MdmX binding inhibition, confirmed; inhibition, % at 8 µM; shares compounds with Mdm2-MdmX inh; 10,000 tested, 55% active; luminescent assay; AID 489028; in the data active means inhibition above about 40%
Full FLuc ctr – full-length luciferase inhibition in Mdm2/MdmX counter-screen; 6,200 tested, 77% active; SaOS-2 full-length luciferase counterscreen, luminescence; inhibition, % at 8 µM; shares compounds with Mdm2-MdmX inh;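 active means mean inhibition at 8 µM reaching about 37%, which flags the compound as non-specific, limit read from the data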;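 further: p53-null SaOS-2 cells with luciferase driven by a doxycycline-inducible promoter; compound on cells about two nights before reading with doxycycline added after day one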
B2AR ag CP1 – agonists of human beta-2 adrenergic receptor; shares compounds with B2AR ag; Am2.2-beta2AR cells, FAP surface receptor, flow cytometry; stronger effect = lower value; percent response (surface receptor), % at 10 µM; 1,100 tested, 25% active;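 active means surface receptor percent response at or below 58%, roughly 3 SD from nonfluorescent compounds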
B2AR FAP counter – flagged in Am2.2 fluorescence counterscreen for beta-2AR agonists. shares compounds with B2AR ag. Am2.2 cells, FAP fluorogen flow cytometry; stronger effect = lower value. calls only at 10 µM. 1,100 tested, under 10 active;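 active means percent response below a set limit in fluorescence channel 1 and below 50% in channel 8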
An asterisk follows results filed as active; i = inactive; . = no result shown. A selection: hits, their analogues and other compounds. The true share with any hit is near 3.7%.

SMILES	MDM2 E3 inh	XBP1 UPR activ	Mdm2-MdmX inh	UPR CHOP act	B2AR ag	Dynein transport	CHOP UPR conf	Mdm2 MdmX conf	Full FLuc ctr	others
CC1CCC/C=C/C(=O)c2c(O)cc(O)cc2CC(=O)O1 (stereo unspecified)	-27	-6	100*	55*	27	-4.5*	91*	98*	56*
O=C(/C=C/c1ccc2c(c1)OCO2)Nc1nc2ccccc2s1	-22	5	48	8	20	0.92	.	.	.
Cc1cc(C)cc(N2C(=O)CC(Sc3nnnn3-c3ccccc3)C2=O)c1 (stereo unspecified)	-37	-5	5	56*	51*	-2.2	28	.	.	B2AR ag CP1=114;B2AR FAP counter=i
CC(=O)OC1[C@H](Oc2c(O)c(C)c3c4c2[C@@H](C)CC[C@@H]4[C@@H](C)C[C@@H]3C=C(C)C)OC[C@@H](O)[C@@H]1O (stereo partly specified)	.	-2	20	5	-1	.	.	.	.
Cn1c(=O)c2c(SCC(=O)Nc3cccc(F)c3)nc(-c3ccco3)nc2n(C)c1=O	.	481*	100*	158*	-1	.	0	20	.	UPR XBP1 confirm=4
O=S(=O)(Nc1cccc2ncccc12)c1cccs1	-7	-8	74*	49*	44*	-1.6	-4	100*	52*	B2AR ag CP1=89;B2AR FAP counter=i
CN(C)CCCN1c2ccccc2Sc2ccc3ccccc3c21	.	.	.	.	18	.	.	.	.
CCCCN(C(=O)c1cc2c(s1)CCC2)c1c(N)n(CCCC)c(=O)[nH]c1=O	.	-1	9	4	7	.	.	.	.
Cc1ccc(-c2nc(NC(=O)c3nn(C)cc3[N+](=O)[O-])sc2C)cc1C	-5	13	81*	65*	80*	-2.1	68*	100*	51*	B2AR ag CP1=48*;B2AR FAP counter=i
Cn1cc(C(=O)NC2CCCCC2)c(=O)c2cc(S(=O)(=O)N3CCOCC3)ccc21	.	-4	-6	-1	-4	.	.	.	.
Cc1ccc(-c2n[nH]c(=S)n2/N=C/c2c(C)nn(-c3ccccc3)c2C)cc1	8	5	-20	1	-17	-0.44	.	.	.
COC(=O)C1=C(C)N(c2ccc(C)c(C)c2)/C(=C/c2ccco2)C1=O	-44	14	35	68*	-2	0.68	47*	.	.
O=C(/C=C/c1ccc(Cl)cc1)c1ccc([N+](=O)[O-])o1	.	-6	98*	69*	19	.	22	100*	31
O=S(=O)(Nc1cccc2cccnc12)c1ccc(S(=O)(=O)N2CCCC2)cc1	-16	-7	83*	134*	29	-0.27	99*	53*	37*
Cc1ccc(NC(=O)c2sc(Cl)nc2C)c(C)c1	4	1	-12	2	7	-0.36	.	.	.
Cc1cc(C2=NNC(=NC3CCCCC3)SC2)c(C)n1-c1c(C)n(C)n(-c2ccccc2)c1=O	-11	-1	-7	1	-1	-0.2	.	.	.
c1ccc(CCNc2nc(-c3ccccn3)nc3ccccc23)cc1	-11	14	93*	44*	1	0.11	30	89*	23
CCc1nc(N=Nc2c(O)[nH]c3ccccc23)c2c3c(sc2n1)CCC3	-10	35*	87*	94*	11	0.023	76*	13	.	UPR XBP1 confirm=168*
O=Cc1[nH]c2ccccc2c1N(C(=O)CCl)c1ccc([N+](=O)[O-])cc1	-3	3	97*	55*	22	1.7	0	94*	25
COc1ccc(Cl)c(NC(=O)Cn2nnc(-c3ccccc3N)n2)c1	-24	-8	7	0	-17	1.4	.	.	.	B2AR ag CP1=124;B2AR FAP counter=i
CCOc1ccc(-c2nnc(SCC(=O)Nc3ccc4c(c3)c3ccccc3n4CC)n2N)cc1	-29	216*	71*	116*	6	0.36	47*	71*	23	UPR XBP1 confirm=191*
CCC(C(=O)Nc1ccc(S(=O)(=O)N2CCN(C)CC2)cc1)c1ccccc1 (stereo unspecified)	.	-5	13	0	15	.	.	.	.
O=C(NN=Cc1ccccc1)C(Oc1ccccc1)c1ccccc1 (stereo unspecified)	.	.	.	.	1	.	.	.	.
COc1cc(/C=C(/C#N)c2nc3ccccc3[nH]2)ccc1OCC(=O)Nc1ccccc1C(C)C	-40	-6	100*	76*	-13	-0.36	64*	79*	52*
COc1cc(C(=O)Oc2c(CN3CCOCC3)cc(Cl)c3cccnc23)cc(OC)c1OC	-15	24	65*	62*	-14	-0.71	56*	46*	39*	B2AR ag CP1=98;B2AR FAP counter=i
SMILES	MDM2 E3 inh	XBP1 UPR activ	Mdm2-MdmX inh	UPR CHOP act	B2AR ag	Dynein transport	CHOP UPR conf	Mdm2 MdmX conf	Full FLuc ctr	others
CC(=O)Nc1ccc(-c2csc(-c3cccnc3)n2)cc1	.	-5	-72	3	-6	.	.	.	.
O=C(Nc1ccc(C(F)(F)F)cc1)c1ccccc1-n1cnnn1	.	2	0	0	2	.	.	.	.
COc1ccccc1/C=C/CN1CCCC(CCC(=O)NCc2ccccc2F)C1 (stereo unspecified)	-24	0	11	2	-2	2.6	.	.	.
O=C(O)Cc1ccc(NC(=O)Nc2ccc3c(c2)OCO3)cc1	.	-6	-5	5	2	.	.	.	.
O=C(COc1ccc(S(=O)(=O)N2CCOCC2)cc1)Nc1ccc2c(c1)OCCO2	-2	-3	5	0	5	-1.1	.	.	.	B2AR ag CP1=85;B2AR FAP counter=i
O=C(Nc1nccs1)c1cccc(N2C(=O)c3cccc4c([N+](=O)[O-])ccc(c34)C2=O)c1	-5	14	87*	85*	20	0.46	122*	9	.
Cc1ccc2cccc(NS(=O)(=O)c3ccccc3)c2n1	.	0	84*	446*	.	.	94*	95*	23	B2AR ag CP1=119;B2AR FAP counter=i
Cc1ccc(Sc2nc(-c3ccccc3)nnc2C(F)(F)F)cc1	-2	-10	54*	40*	-2	.	120*	4	.
